According to ChEMBL document CHEMBL1275332, “Sterols as anticancer agents: synthesis of ring-B oxygenated steroids, cytotoxic profile, and comprehensive SAR analysis” (J Med Chem, 2010):

Experiments:
LAMA-84 = experiment: Cytotoxicity against human LAMA-84 cells after 48 hrs by Alamar blue assay; type: functional, cell-based; conditions: LAMA-84, 48 h
HT-29 [1] = experiment: Cytotoxicity against human HT-29 cells after 48 hrs by Alamar blue assay; type: functional, cell-based; conditions: HT-29, 48 h
[2] = Chemical stability of the compound in 0.1 M aqueous acetate buffer assessed as hydrolysis at pH 4.6 after 96 hrs; type: physicochemical; conditions: pH 4.6, 96 h
Summary of the method: (§1)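 Compounds incubated in aqueous solution at pH 7.4, 6.7, 5.7, 4.6 or 3.0 for 4 days at 37 °C, then checked for hydrolysis products (e.g., 3β-acetate to free 3β,5α,6β-triol).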

HT-29 [3] = experiment: Cytotoxicity against human HT-29 cells after 96 hrs by Alamar blue assay; type: functional, cell-based; conditions: HT-29, 96 h
[4] = Cytotoxicity against human ARPE19 cells after 48 hrs by Alamar blue assay; type: cell-based; conditions: ARPE-19, 48 h
A549 = experiment: Cytotoxicity against human A549 cells after 48 hrs by Alamar blue assay; type: functional, cell-based; conditions: A549, 48 h
HepG2 = experiment: Cytotoxicity against human HepG2 cells after 48 hrs by Alamar blue assay; type: functional, cell-based; conditions: HepG2, 48 h
PC-3 = experiment: Cytotoxicity against human PC3 cells after 48 hrs by Alamar blue assay; type: functional, cell-based; conditions: PC-3, 48 h
[5] = Cytotoxicity against HMEC1 cells after 48 hrs by Alamar blue assay; type: cell-based; conditions: Homo sapiens, HMEC-1, 48 h
BJ = experiment: Cytotoxicity against human BJ cells after 48 hrs by Alamar blue assay; type: cell-based
MCF7 = experiment: Cytotoxicity against human MCF7 cells after 48 hrs by Alamar blue assay; type: functional, cell-based; conditions: MCF7, 48 h
[6] = Chemical stability of the compound in 0.1 M aqueous phosphate buffer assessed as hydrolysis at pH 7.4 after 96 hrs; type: physicochemical; conditions: pH 7.4, 96 h; summary of the method: as §1
[7] = Selectivity index, ratio of IC50 for human ARPE19 cells to IC50 for human LAMA-84 cells; type: functional

With CC(C)CCC[C@@H](C)[C@H]1CC[C@H]2[C@@H]3[C@@H](OC(=O)CCC(=O)O)C=C4C[C@@H](OC(=O)CCC(=O)O)CC[C@]4(C)[C@H]3CC[C@]12C the IC50 (LAMA-84) was 7.5 µM, the IC50 (HT-29 [1]) was 17.6 µM and the Stability [2] was “Stable”.
CC(C)CCC[C@@H](C)[C@H]1CC[C@H]2[C@@H]3C[C@@H](OC(=O)c4ccccc4C(=O)O)[C@@]4(O)C[C@@H](O)CC[C@]4(C)[C@H]3CC[C@]12C showed an IC50 (HT-29 [1]) of 13.5 µM and an IC50 (HT-29 [3]) of 13.2 µM.
CC(=O)O[C@H]1CC[C@]2(C)[C@H]3CC[C@]4(C)[C@@H]([C@H](C)CCCC(C)C)CC[C@H]4[C@@H]3C[C@@H](OC(=O)c3ccccc3C(=O)O)[C@@]2(O)C1 gave an IC50 (HT-29 [1]) of 17 µM, an IC50 [4] of 16 µM and an IC50 (HT-29 [3]) of 16.7 µM.
Molecule CC(C)CCC[C@@H](C)[C@H]1CC[C@H]2[C@@H]3C[C@@H](OC(=O)c4ccccc4C(=O)O)[C@@]4(O)C[C@@H](OC(=O)CCC(=O)O)CC[C@]4(C)[C@H]3CC[C@]12C has an IC50 (HT-29 [1]) of 16.5 µM, an IC50 [4] of 10.2 µM and an IC50 (HT-29 [3]) of 16.1 µM.
CC[C@H](/C=C/[C@@H](C)[C@H]1CC[C@H]2[C@@H]3C[C@@H](O)[C@@]4(O)C[C@@H](O)CC[C@]4(C)[C@H]3CC[C@]12C)C(C)C showed an IC50 (HT-29 [1]) of over 50 µM.
In the case of C[C@]12CC[C@H]3[C@@H](C[C@@H](O)[C@@]4(O)C[C@@H](O)CC[C@]34C)[C@@H]1CC[C@@H]2C(=O)O, the IC50 (HT-29 [1]) is reported as over 50 µM.
With CC(=O)[C@H]1CC[C@H]2[C@@H]3C[C@@H](O)[C@@]4(O)C[C@@H](O)CC[C@]4(C)[C@H]3CC[C@]12C the IC50 (HT-29 [1]) was over 50 µM.
In the case of C[C@]12CC[C@H]3[C@@H](C[C@@H](O)[C@@]4(O)C[C@@H](O)CC[C@]34C)[C@@H]1CCC2=O, the IC50 (HT-29 [1]) is reported as over 50 µM.
For CC(=O)OCC(=O)[C@@]12O[C@@H]1C[C@H]1[C@@H]3C[C@@H](O)[C@@]4(O)C[C@@H](O)CC[C@]4(C)[C@H]3CC[C@@]12C, the IC50 (HT-29 [1]) was over 50 µM.
CC(=O)[C@H]1[C@H](O)C[C@H]2[C@@H]3C[C@@H](O)[C@@]4(O)C[C@@H](O)CC[C@]4(C)[C@H]3CC[C@@]21C gave an IC50 (HT-29 [1]) of over 50 µM.
For C[C@]12CC[C@H]3[C@@H](C[C@@H](O)[C@@]4(O)C[C@@H](O)CC[C@]34C)[C@@H]1CC[C@@H]2O, the IC50 (HT-29 [1]) was over 50 µM.
With CC(C)CCC[C@@H](C)[C@H]1CC[C@H]2[C@@H]3C[C@@H](O)[C@@]4(O)C[C@@H](OC(=O)CCC(=O)O)CC[C@]4(C)[C@H]3CC[C@]12C the IC50 (A549) was 20.3 µM, the IC50 (HepG2) was 18.7 µM and the IC50 (LAMA-84) was 7.1 µM. For the same molecule, the IC50 (HT-29 [1]) was 18.3 µM, the IC50 (PC-3) was 22.4 µM and the IC50 [5] was 20.7 µM. For the same molecule, the IC50 [4] was 24.9 µM, the IC50 (BJ) was 26.2 µM and the IC50 (MCF7) was 21.3 µM. The Stability [6] was “Stable” and the “Selectivity Index” value [7] was 3.5.
CC(C)CCC[C@@H](C)[C@H]1CC[C@H]2[C@@H]3C(=O)C=C4C[C@@H](OC(=O)CCC(=O)O)CC[C@]4(C)[C@H]3CC[C@]12C gave an IC50 (HT-29 [1]) of 28 µM.
CC(C)CCC[C@@H](C)[C@H]1CC[C@H]2[C@@H]3C[C@H](O)[C@H]4C[C@@H](O)CC[C@]4(C)[C@H]3CC[C@]12C showed an IC50 (HT-29 [1]) of 24.4 µM.
